One experiment addresses T1, Adenosine receptor A1 (Homo sapiens, UniProt P30542).
T1 sequence (P30542 whole entry): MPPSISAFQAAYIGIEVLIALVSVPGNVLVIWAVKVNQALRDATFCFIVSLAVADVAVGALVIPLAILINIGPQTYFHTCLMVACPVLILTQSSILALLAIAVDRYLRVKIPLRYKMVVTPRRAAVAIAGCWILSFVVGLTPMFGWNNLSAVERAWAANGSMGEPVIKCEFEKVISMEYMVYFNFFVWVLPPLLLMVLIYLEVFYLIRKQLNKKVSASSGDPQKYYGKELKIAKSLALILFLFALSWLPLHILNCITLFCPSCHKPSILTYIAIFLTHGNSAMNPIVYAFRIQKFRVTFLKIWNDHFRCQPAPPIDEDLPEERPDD
Put plainly: Displacement of [3H]CHA from human adenosine A1 receptor expressed in CHO cells. The class given is cell-based. A digest of the protocol:
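Human A1 in CHO cell membranes, pretreated with adenosine deaminase 2 IU/mL for 30 min at 37 °C. 50 µg protein per assay incubated with 1 nM [³H]CHA and 6–8 agonist concentrations in 50 mM Tris-HCl pH 7.4 for 150 min at 25 °C. Nonspecific binding defined by 10 µM CHA. Separated by GF/B filtration, counted by scintillation. Ki from IC50 via Cheng–Prusoff.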
(In a radioligand displacement assay an active substance lowers the binding of a labelled ligand.)

Another experiment deals with Adenosine receptor A2a (Homo sapiens, UniProt P29274). The experiment in a line: Displacement of [3H]CGS-21680 from human adenosine A2A receptor expressed in CHO cells. In kind it is cell-based. Set-up: concentration or dose not given beside the values.
Chain of Adenosine receptor A2a (P29274 whole entry): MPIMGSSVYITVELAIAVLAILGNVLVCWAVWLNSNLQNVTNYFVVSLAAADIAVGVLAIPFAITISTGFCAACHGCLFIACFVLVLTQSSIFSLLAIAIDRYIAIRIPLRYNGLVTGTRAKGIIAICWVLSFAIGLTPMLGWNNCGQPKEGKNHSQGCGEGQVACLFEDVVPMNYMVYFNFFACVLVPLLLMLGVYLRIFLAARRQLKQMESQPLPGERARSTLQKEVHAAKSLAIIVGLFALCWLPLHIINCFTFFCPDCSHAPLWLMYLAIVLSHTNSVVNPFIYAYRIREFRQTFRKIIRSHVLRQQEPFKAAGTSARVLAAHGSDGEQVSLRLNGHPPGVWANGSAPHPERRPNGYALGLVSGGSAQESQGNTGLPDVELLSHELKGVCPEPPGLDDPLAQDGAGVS
A further experiment concerns the target T2, Adenosine receptor A2b (Homo sapiens, UniProt P29275).
T2 sequence (P29275 whole entry): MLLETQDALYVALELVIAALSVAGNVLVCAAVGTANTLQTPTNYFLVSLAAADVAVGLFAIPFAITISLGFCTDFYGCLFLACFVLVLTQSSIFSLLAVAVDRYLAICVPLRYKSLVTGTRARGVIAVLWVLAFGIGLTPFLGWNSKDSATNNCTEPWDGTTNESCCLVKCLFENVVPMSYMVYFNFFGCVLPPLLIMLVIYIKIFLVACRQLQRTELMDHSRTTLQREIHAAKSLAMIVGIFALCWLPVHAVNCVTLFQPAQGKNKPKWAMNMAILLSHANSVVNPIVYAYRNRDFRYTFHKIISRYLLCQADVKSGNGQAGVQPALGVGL
The experiment in a line: Agonist activity at human adenosine A2B receptor expressed in CHO cells assessed as stimulation of cAMP production. In kind it is functional, cell-based. A digest of the protocol:
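CHO cells stably expressing human A2B, grown in DMEM/F12 with 10% serum and G418, trypsinized and pelleted. 1 × 10⁶ cells/assay preincubated 10 min at 37 °C with adenosine deaminase 2 IU/mL and Ro 20-1724. Ligands at 1 nM–10 µM added for 5 min, stopped with cold 6% TCA, ether-extracted. cAMP read by [³H]cAMP competition protein binding. EC50 from sigmoid non-linear regression; 3–4 experiments in duplicate.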
In general terms: Changes in cAMP serve as a functional read-out for many G protein-coupled receptors.

For another experiment, the target named is T3, Adenosine receptor A3 (Homo sapiens, UniProt P0DMS8).
T3 sequence (P0DMS8 whole entry): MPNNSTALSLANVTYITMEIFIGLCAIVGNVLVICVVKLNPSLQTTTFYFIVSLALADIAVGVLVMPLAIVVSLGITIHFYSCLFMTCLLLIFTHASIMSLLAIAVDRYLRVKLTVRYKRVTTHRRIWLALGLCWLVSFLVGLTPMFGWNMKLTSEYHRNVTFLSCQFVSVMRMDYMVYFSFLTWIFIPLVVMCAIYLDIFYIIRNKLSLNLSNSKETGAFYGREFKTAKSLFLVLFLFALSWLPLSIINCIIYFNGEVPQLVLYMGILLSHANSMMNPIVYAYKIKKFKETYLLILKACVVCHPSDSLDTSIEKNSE
The experiment in a line: Displacement of [125I]ABMECA from human adenosine A3 receptor expressed in CHO cells.

SMILES strings stand for the structures. pEC50, pKi: −log10 of the molar value.

Usually pKi stands for the Ki on a negative log10 scale, so that one unit is a factor of ten. One may read the pEC50 as −log10 of the EC50, conventionally taken in molar units. Consider `CCNC(=O)[C@H]1O[C@@H](n2cnc3c(Nc4ccc(OCC(=O)NC5CCCCC5)cc4)ncnc32)[C@H](O)[C@@H]1O`, for which the pKi on Adenosine receptor A1 was 7.79; at Adenosine receptor A2a, under 6.00; at Adenosine receptor A3, 7.14. For the same compound, on Adenosine receptor A2a, the Activity turned out to be 40%. Moreover, the pEC50 at Adenosine receptor A2b is 6.50.
For `CCNC(=O)[C@H]1O[C@@H](n2cnc3c(Nc4ccc(OCC(=O)Nc5ccc(OC)cc5)cc4)ncnc32)[C@H](O)[C@@H]1O`, the pKi is 8.33 on Adenosine receptor A1, under 6.00 on Adenosine receptor A2a and 7.60 at Adenosine receptor A3. Moreover, the Activity on Adenosine receptor A2a is 42%. Besides, the pEC50 at Adenosine receptor A2b was 7.49.
On to `CCNC(=O)[C@H]1O[C@@H](n2cnc3c(Nc4ccc(OCC(=O)Nc5cc(OC)cc(OC)c5)cc4)ncnc32)[C@H](O)[C@@H]1O`, for which the pKi on Adenosine receptor A1 is 7.82; at Adenosine receptor A2a it was under 6.00; at Adenosine receptor A3 it was 7.10. The same compound had an Activity at Adenosine receptor A2a of 13%. In addition, the pEC50 at Adenosine receptor A2b was 7.27.
For `CCNC(=O)[C@H]1O[C@@H](n2cnc3c(Nc4ccc(OCC(=O)NCc5ccccc5)cc4)nc(Cl)nc32)[C@H](O)[C@@H]1O`, the pKi on Adenosine receptor A1 is 7.65; on Adenosine receptor A2a it was under 6.00; on Adenosine receptor A3 it was 7.12. Further, the Activity on Adenosine receptor A2a came to 49%. Further, the pEC50 on Adenosine receptor A2b is 6.76.
For `CCNC(=O)[C@H]1O[C@@H](n2cnc3c(Nc4ccc(OCC(=O)Nc5ccc(I)cc5)cc4)ncnc32)[C@H](O)[C@@H]1O`, the pKi was 8.28 on Adenosine receptor A1, under 6.00 on Adenosine receptor A2a and 7.07 at Adenosine receptor A3. Further, the Activity on Adenosine receptor A2a is 28%. For the same compound, the negative-log EC50 (pEC50) on Adenosine receptor A2b was 7.52.
In the case of `CCNC(=O)[C@H]1O[C@@H](n2cnc3c(Nc4ccc(OCC(=O)Nc5ccc(F)cc5)cc4)ncnc32)[C@H](O)[C@@H]1O`, the pKi at Adenosine receptor A1 is 8.64; at Adenosine receptor A2a it was under 6.00; at Adenosine receptor A3, 7.14. In addition, the Activity at Adenosine receptor A2a is 48%. Further, the pEC50 at Adenosine receptor A2b is 7.82.
Regarding `CCNC(=O)[C@H]1O[C@@H](n2cnc3c(Nc4ccc(OCC(=O)Nc5ccccc5)cc4)ncnc32)[C@H](O)[C@@H]1O`, the pKi on Adenosine receptor A1 is 8.07; on Adenosine receptor A2a, under 6.00; on Adenosine receptor A3, 7.42. Moreover, the Activity at Adenosine receptor A2a amounted to 45%. Also, the pEC50 at Adenosine receptor A2b was 8.14.
The corresponding values for `CCNC(=O)[C@H]1O[C@@H](n2cnc3c(Nc4ccc(OCC(=O)Nc5ccccc5C(F)(F)F)cc4)ncnc32)[C@H](O)[C@@H]1O` are 7.50, under 6.00, 6.94, 1% and 6.97.
Take `CCNC(=O)[C@H]1O[C@@H](n2cnc3c(Nc4ccc(OCC(=O)Nc5ccc(Br)cc5)cc4)ncnc32)[C@H](O)[C@@H]1O`: the negative logarithm of the Ki (pKi) on Adenosine receptor A1 was 8.46; on Adenosine receptor A2a, under 6.00; on Adenosine receptor A3 it was 7.44. The Activity at Adenosine receptor A2a was 26%. Also, on Adenosine receptor A2b, the pEC50 is 7.98.
With `CCNC(=O)[C@H]1O[C@@H](n2cnc3c(Nc4ccc(OCC(=O)Nc5ccc(OC)cc5)cc4)nc(Cl)nc32)[C@H](O)[C@@H]1O`, the pKi is 7.30 at Adenosine receptor A1, under 6.00 at Adenosine receptor A2a and 7.00 at Adenosine receptor A3. This compound also displayed an Activity at Adenosine receptor A2a of 27%. Besides, the pEC50 on Adenosine receptor A2b is 6.44.
On the same counts, the results for `CCNC(=O)[C@H]1O[C@@H](n2cnc3c(Nc4ccc(OCC(=O)Nc5ccc(Cl)cc5)cc4)ncnc32)[C@H](O)[C@@H]1O` are 8.51, under 6.00, 7.47, 35% and 7.91.
On the same counts, the results for `CCNC(=O)[C@H]1O[C@@H](n2cnc3c(Nc4ccc(OCC(=O)Nc5ccc(OC)c(OC)c5)cc4)ncnc32)[C@H](O)[C@@H]1O` are 8.11, under 6.00, 7.27, 30% and 7.34.
With `CCNC(=O)[C@H]1O[C@@H](n2cnc3c(Nc4ccc(OCC(=O)NCc5ccccc5)cc4)ncnc32)[C@H](O)[C@@H]1O`, the pKi on Adenosine receptor A1 was 7.69; at Adenosine receptor A2a, under 6.00; at Adenosine receptor A3, 7.08. On Adenosine receptor A2a, this compound gave an Activity of 49%. Moreover, the pEC50 at Adenosine receptor A2b was 6.82.
As for `CCNC(=O)[C@H]1O[C@@H](n2cnc3c(Nc4ccc(OCC(=O)Nc5ccccc5)cc4)nc(Cl)nc32)[C@H](O)[C@@H]1O`, the figures for the pKi on Adenosine receptor A1, at Adenosine receptor A2a and on Adenosine receptor A3 were 7.52, under 6.00 and 6.97, respectively. On Adenosine receptor A2a, this compound showed an Activity of 36%. Further, the pEC50 at Adenosine receptor A2b was 7.37.
The corresponding values for `CCNC(=O)[C@H]1O[C@@H](n2cnc3c(Nc4ccc(OCC(=O)Nc5ccc(N6CCOCC6)cc5)cc4)ncnc32)[C@H](O)[C@@H]1O` are 7.11, under 6.00, 6.49, 1% and 6.52.
As to `CCNC(=O)[C@H]1O[C@@H](n2cnc3c(Nc4ccc(OCC(=O)NCc5ccc(OC)cc5)cc4)ncnc32)[C@H](O)[C@@H]1O`, the pKi is 7.55 on Adenosine receptor A1, under 6.00 on Adenosine receptor A2a and 7.18 at Adenosine receptor A3. This compound yielded an Activity at Adenosine receptor A2a of 1%. The pEC50 at Adenosine receptor A2b is 6.62.
As to `CCNC(=O)[C@H]1O[C@@H](n2cnc3c(Nc4ccc(OCC(=O)Nc5ccncc5)cc4)ncnc32)[C@H](O)[C@@H]1O`, the pKi on Adenosine receptor A1 is 7.95; at Adenosine receptor A2a, under 6.00; at Adenosine receptor A3, 7.37. Moreover, the Activity at Adenosine receptor A2a worked out at 37%. In addition, at Adenosine receptor A2b, the pEC50 is 7.49.
The corresponding values for `CCNC(=O)[C@H]1O[C@@H](n2cnc3c(Nc4ccc(OCC(=O)NC5CCCCC5)cc4)nc(Cl)nc32)[C@H](O)[C@@H]1O` are 7.51, under 6.00, 7.02, 46% and 6.52.
On to `CCNC(=O)[C@H]1O[C@@H](n2cnc3c(Nc4ccc(OCC(=O)Nc5ccc(C(C)(C)C)cc5)cc4)ncnc32)[C@H](O)[C@@H]1O`, for which the pKi on Adenosine receptor A1 is 7.73; at Adenosine receptor A2a, under 6.00; on Adenosine receptor A3, 7.40. In addition, the Activity at Adenosine receptor A2a came to 1%. In addition, at Adenosine receptor A2b, the pEC50 is 7.79.
Take `CCNC(=O)[C@H]1O[C@@H](n2cnc3c(Nc4ccc(OCC(=O)Nc5ccc6c(c5)OCO6)cc4)ncnc32)[C@H](O)[C@@H]1O`: the pKi on Adenosine receptor A1 was 8.08; on Adenosine receptor A2a, under 6.00; on Adenosine receptor A3, 7.09. The Activity on Adenosine receptor A2a turned out to be 5%. On Adenosine receptor A2b, the pEC50 is 7.45.

(Values after ChEMBL document CHEMBL1142924, “N(6)-[(hetero)aryl/(cyclo)alkyl-carbamoyl-methoxy-phenyl]-(2-chloro)-5'-N-ethylcarboxamido-adenosines: the first example of adenosine-related structures with potent agonist activity at the human A(2B) adenosine receptor” (Bioorg Med Chem, 2007).)
